Measurements of several laboratories.
Lines come from different studies, so protocols differ.
gyrA: DNA gyrase subunit A (gyrA, Escherichia coli K-12, UniProt P0AES4)
gag-pol reverse transcriptase: Gag-Pol polyprotein, reverse transcriptase (gag-pol, Human immunodeficiency virus 1, UniProt P03366)
PDE2A: cGMP-dependent 3',5'-cyclic phosphodiesterase (PDE2A, Homo sapiens, UniProt O00408)
PRMT6: Protein arginine N-methyltransferase 6 (PRMT6, Homo sapiens, UniProt Q96LA8)

SMILES	target	assay	setting	IC50 [nM]
N#Cc1ccc(COc2cccc(C3CCN(Cc4nc5ccc(C(=O)O)cc5n4C[C@@H]4CCO4)CC3)n2)c(F)c1	Gastric inhibitory polypeptide receptor (GIPR, Homo sapiens, UniProt P48546)	cAMP, antagonist	–	> 10000
CC(C)Oc1c(NC(=O)c2ccc(NC(=O)[C@H](CC(N)=O)NC(=O)c3ccc(NC(=O)c4ccc(NC(N)=O)cc4)cc3)cc2)ccc(C(=O)Nc2ccc(C(=O)O)cc2)c1O	gyrA	enzyme activity, inhibitor	–	8700
COc1ccc2c(Oc3ccc4c(C(=O)Nc5ccccc5N)cccc4c3)ccnc2c1	Receptor tyrosine-protein kinase erbB-2 (ERBB2, Homo sapiens, UniProt P04626)	enzyme activity, inhibitor	–	> 500
CC(C)Oc1c(NC(=O)c2ccc(NC(=O)[C@H](CC(N)=O)NC(=O)c3ccc(NC(=O)c4cc(C#N)cn4C)cc3)cc2)ccc(C(=O)Nc2ccc(C(=O)O)cc2)c1O	gyrA	enzyme activity, inhibitor	–	700
Cc1cnc(-c2ccc(-c3ccc(NC(=O)Nc4c(F)cc(F)cc4F)cc3F)c3c2C(=O)NC3)[nH]1	STE20-like serine/threonine-protein kinase (SLK, Homo sapiens, UniProt Q9H2G2)	enzyme activity, inhibitor	–	14.3
CCCCCCCc1ccc(CCc2cccc(O)c2C(=O)O)cc1	Histone acetyltransferase p300 (EP300, Homo sapiens, UniProt Q09472)	enzyme activity, inhibitor, radiometric	–	> 200000
Cc1cc(C)cc(S(=O)(=O)c2c(C(=O)NCCCCCNS(=O)(=O)c3ccccc3)[nH]c3ccc(Cl)cc23)c1	gag-pol reverse transcriptase	enzyme activity, inhibitor, ELISA	–	120
CN1CCN(c2ccc(Nc3ncc4cc(C#N)c(=O)n(C5CCCC5)c4n3)cc2)CC1	Serine/threonine-protein kinase WNK2 (WNK2, Homo sapiens, UniProt Q9Y3S1)	enzyme activity, inhibitor	–	> 10000
N#Cc1ccc(Nc2nc(N)cc(Oc3c(F)cc(-c4ccccc4F)cc3F)n2)cc1	gag-pol reverse transcriptase	enzyme activity, inhibitor	–	40
CC(C)Oc1c(NC(=O)c2ccc(NC(=O)[C@H](CC(N)=O)NC(=O)c3ccc(NC(=O)c4ccc(C#N)nc4)cc3)cc2)ccc(C(=O)Nc2ccc(C(=O)O)cc2)c1O	gyrA	enzyme activity, inhibitor	–	500
CCCS(=O)(=O)Nc1ccc(F)c(C(=O)c2c[nH]c3ncc(Br)cc23)c1F	Dual specificity mitogen-activated protein kinase kinase 6 (MAP2K6, Homo sapiens, UniProt P52564)	enzyme activity, inhibitor, ADP detection	–	2500
O=C1NC(=O)/C(=C/c2ccc(OCCNc3nc4c(cnn4C4CCCC4)c(=O)[nH]3)c(F)c2)S1	PDE2A	enzyme activity, inhibitor	–	58
CC(C)c1cccc2c(-c3ccccc3)cc(-c3ccc(-c4ccc(C(=O)O)cc4)[nH]3)nc12	Retinoic acid receptor alpha (RARA, Homo sapiens, UniProt P10276)	reporter gene, antagonist	–	15
COc1ccc(C2=NN(C3CCCCCC3)C(=O)[C@@H]3CC=CC[C@H]23)cc1-c1ccc(C(N)=O)cc1 (relative stereo)	PDE2A	enzyme activity, inhibitor	–	3980
CC(C)Oc1c(NC(=O)c2ccc(NC(=O)[C@H](CC(N)=O)NC(=O)c3cccc(-c4cccc(C#N)c4)c3)cc2)ccc(C(=O)Nc2ccc(C(=O)O)cc2)c1O	gyrA	enzyme activity, inhibitor	–	> 50000
N#Cc1ccc(Nc2nc(N)cc(Oc3ccc(-c4ccc(C#N)cc4)c(F)c3)n2)cc1	gag-pol reverse transcriptase	enzyme activity, inhibitor	–	50
Cc1cc(C)cc(S(=O)(=O)c2c(C(=O)NCCCNS(=O)(=O)c3cccs3)[nH]c3ccc(Cl)cc23)c1	gag-pol reverse transcriptase	enzyme activity, inhibitor, ELISA	–	190
N#C/C(=C\c1cccn1S(=O)(=O)c1ccccc1)S(=O)(=O)c1ccccc1	Protein phosphatase methylesterase 1 (Homo sapiens, UniProt Q9Y570)	enzyme activity, inhibitor	–	> 20000
CC(C)Oc1c(NC(=O)c2ccc(NC(=O)[C@H](CC(N)=O)NC(=O)c3ccc(NC(=O)c4cccc([N+](=O)[O-])c4)cc3)cc2)ccc(C(=O)Nc2ccc(C(=O)O)cc2)c1O	gyrA	enzyme activity, inhibitor	–	2200
Cc1cc(C)cc(S(=O)(=O)c2c(C(=O)NCCCCCNS(=O)(=O)c3ccc(F)cc3)[nH]c3ccc(Cl)cc23)c1	gag-pol reverse transcriptase	enzyme activity, inhibitor, ELISA	–	150
N#Cc1ccc(Nc2nc(N)cc(Oc3ccc(-c4ccc(C#N)cc4)cc3C(F)(F)F)n2)cc1	gag-pol reverse transcriptase	enzyme activity, inhibitor	–	70

SMILES	target	assay	setting	IC50 [nM]
CCN1CCN(Cc2ccc(C(=O)Nc3ccc(C)c(Oc4ccc5c(c4)CC(=O)N5)c3)cc2C(F)(F)F)CC1	Tyrosine-protein kinase ABL1 (ABL1, Homo sapiens, UniProt P00519)	enzyme activity, inhibitor	–	1810
Cc1cc(C)cc(S(=O)(=O)c2c(C(=O)NCCNS(=O)(=O)c3ccc(Cl)cc3)[nH]c3ccc(Cl)cc23)c1	gag-pol reverse transcriptase	enzyme activity, inhibitor, ELISA	–	55
CC(C)Oc1c(NC(=O)c2ccc(NC(=O)[C@H](CC(N)=O)NC(=O)c3ccc(NC(=O)c4ccc(C#N)cc4)cc3)cc2)ccc(C(=O)Nc2ccncc2)c1O	gyrA	enzyme activity, inhibitor	–	900
Cc1cc(C)cc(S(=O)(=O)c2c(C(=O)NCCNS(=O)(=O)c3ccc([N+](=O)[O-])cc3)[nH]c3ccc(Cl)cc23)c1	gag-pol reverse transcriptase	enzyme activity, inhibitor, ELISA	–	100
CCOCc1nc(O)c(-c2nnc(Cc3ccc(Cl)cn3)o2)c(O)c1-c1c(OC)cccc1OC	Alpha-2A adrenergic receptor (ADRA2A, Homo sapiens, UniProt P08913)	ligand displacement, radioligand	–	> 30000
CNC(=O)c1ccccc1Nc1cc(Nc2cc(C)c(C3CCN(CCCCCCNC(=O)COc4cccc5c4C(=O)N(C4CCC(=O)NC4=O)C5=O)CC3)cc2OC(C)C)ncc1C(F)(F)F (centres unmarked)	Protein-tyrosine kinase 2-beta (PTK2B, Homo sapiens, UniProt Q14289)	enzyme activity, inhibitor	–	296
CC1(C)C(/C=C/C=C2/N(CCCc3ccccc3)c3ccc(Cl)cc3C2(C)C)=[N+](CCCc2ccccc2)c2ccc(Cl)cc21	PRMT6	enzyme activity, inhibitor, radiometric	–	1660
CC(C)Oc1c(NC(=O)c2ccc(NC(=O)[C@H](CC(N)=O)NC(=O)c3ccc(C#Cc4ccc(C#N)cc4)cc3)cc2)ccc(C(=O)Nc2ccc(C(=O)O)cc2)c1O	gyrA	enzyme activity, inhibitor	–	500
N#Cc1ccc(Nc2nc(N)cc(Oc3ccc(-c4cccc(C#N)c4)cc3)n2)cc1	gag-pol reverse transcriptase	enzyme activity, inhibitor	–	700
Cc1cc(C)cc(S(=O)(=O)c2c(C(=O)NCCCNS(=O)(=O)c3ccc(F)cc3)[nH]c3ccc(Cl)cc23)c1	gag-pol reverse transcriptase	enzyme activity, inhibitor, ELISA	–	100
Cc1cc(/C=C/C#N)cc(C)c1Nc1ccnc(Nc2ccc(C#N)cc2)n1	gag-pol reverse transcriptase	enzyme activity, inhibitor	–	14
CC(C)Oc1c(NC(=O)c2ccc(NC(=O)[C@H](CC(N)=O)NC(=O)c3ccc(NC(=O)c4ccc(C#N)cc4)cc3)cc2)ccc(C(=O)NC2CCNCC2)c1O	gyrA	enzyme activity, inhibitor	–	500
N#Cc1ccc(Nc2nc(N)cc(Oc3ccc(-c4ccc(C#N)cc4)c(C#N)c3)n2)cc1	gag-pol reverse transcriptase	enzyme activity, inhibitor	–	90
NCc1ccccc1	Secernin-3 (Homo sapiens, UniProt Q0VDG4)	enzyme activity, inhibitor	lysate	> 300000
Cc1cc(C)cc(S(=O)(=O)c2c(C(=O)NCCNS(=O)(=O)c3ccccc3)[nH]c3ccc(Cl)cc23)c1	gag-pol reverse transcriptase	enzyme activity, inhibitor, ELISA	–	55
CCCC(CCC)C(=O)O	Aldo-keto reductase family 1 member A1 (AKR1A1, Homo sapiens, UniProt P14550)	enzyme activity, inhibitor, absorbance	pH 6.2	53200
N#Cc1ccc(Nc2nc(N)cc(Oc3ccc(-c4ccccc4)cc3F)n2)cc1	gag-pol reverse transcriptase	enzyme activity, inhibitor	–	160
Cc1cc(C)cc(S(=O)(=O)c2c(C(=O)NCCCCNS(=O)(=O)c3cccs3)[nH]c3ccc(Cl)cc23)c1	gag-pol reverse transcriptase	enzyme activity, inhibitor, ELISA	–	190
N#Cc1ccc(Nc2nc(N)cc(Oc3ccc(-c4ccccc4F)cc3)n2)cc1	gag-pol reverse transcriptase	enzyme activity, inhibitor	–	260
CCCCN1/C(=C/C=C(Br)/C=C/C2=[N+](CCCC)c3ccc(Br)cc3C2(C)C)C(C)(C)c2cc(Br)ccc21	PRMT6	enzyme activity, inhibitor, radiometric	–	2430
